# Results as given in the EternaBench riboswitch data.
# System: MS2 coat protein
# Assay: apparent Kd, MS2 coat protein; higher = weaker binding; RNA-MaP array; FMN 200 µM where present
# Summary of the method: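 The apparent Kd is reported as the median of filtered per-cluster binding-curve fits. To get these curves, designs transcribed by stalled E. coli RNA polymerase on Illumina sequencing-chip clusters were titrated with SNAP-549-labelled MS2 coat protein from 0.7 or 1.5 nM, doubling to 3 µM. Titrations were run without and then with constant ligand in 100 mM Tris-HCl pH 7.5, 80 mM KCl, 4 mM MgCl2, BSA, DTT, yeast tRNA and Tween-20, and green signal was normalised to red-channel RNA signal and control-cluster median Fmax.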
# [1] = designed as: ON switch for flavin mononucleotide, no ligand
# [2] = ligand present: flavin mononucleotide, designed as: ON switch for flavin mononucleotide
# [3] = designed as: OFF switch for flavin mononucleotide, no ligand
# [4] = ligand present: flavin mononucleotide, designed as: OFF switch for flavin mononucleotide
Sequence,apparent Kd [1] [nM],apparent Kd [2] [nM],apparent Kd [3] [nM],apparent Kd [4] [nM]
AAUAAUUAUUAAGGAUAUGGGUUGAUAACAUGAGGAUCACCCAUGUUAAAUAAGCCGAGAGGCUACUAGAAGGAUAUAUAUAUU,1050,435,–,–
AAUACUACAGGAUAUACAUGGGUGAUCCUCAUGUCCCUUCUACAUGAGGAUCACCCAUGUAGAAGGGUAGUACA,–,–,13.4,8.3
AAUAGUAUUGUAGGAUAUGUUAUUUUCUAACAUGAGGAUCACCCAUGUAAUAUAGGGUUGUUUCUACAGAAGGACAAUUUAUUA,509,387,–,–
AAUAUAAAGCAGAAGGCCUUAUUACAUGAGGAUCACCCAUGUAAUCGUGGGAGGAUAUGCAUGAUACAACUACGUAUCGUAGCA,9.33,5.19,–,–
AAUAUAAGAGCUGGAAAUCUCAAAACAUGAGGAUCACCCAUGUAGGAUAUCAGCACGAUAAGUGCUGAGAAGGACAUCCAGCUC,–,–,16,18.1
AAUAUAAGAGCUGGUAAUCUCAAAACAUGAGGAUCACCCAUGUAGGAUAUCAGCACGAUAAGUGCUGAGAAGGACAUCCAGCUC,–,–,14.3,16.7
AAUAUAAGAGCUGGUCUCAAAAGAACAUGAGGAUCACCCAUGUAGGAUAUCAGCACGAUAAGUGCUGAGAAGGACAUCCAGCUC,–,–,14.5,18.6
AAUAUACAUGAGGAUCACCCAUGUUAGGUGGGACUAGGAUAUCAGAGUACAUUAUGAACAUGAGAAGGAGUCUCAG,66.2,24.2,–,–
AAUAUGAGCUGGUUUAAAUCCUAAACAUGAGGAUCACCCAUGUAGGAUAUCAGCACGAUAAGUGCUGAGAAGGACAUCCAGCUC,–,–,15.1,15.2
AAUAUGUUGCAGAAGGUUAUUUUUAUAACGAUCCAUGAGACAUGAGGAUCACCCAUGUAAUAGAUGAAGGAUAUGCAAUAUAUU,–,–,6.21,5.84
AAUCCACAUGAGGAUCACCCAUGUCAGGAUAUCGCGCGCGCGGUUUCGGUCGCGCGCGCGAGAAGGGACGGCUG,–,–,28.8,51.7
AAUGCGGCAGGAUAUACAUGAGGAUCACCCAUGUAGAUCAGAUAUAUGGUCGAGCCAUGUAGAAGGGCCGCAAA,–,–,30.8,110
AAUGGCUAGCGCUCUGGAACUGCACAGGAUAUGAAGAGCUACAUGAGGAUCACCCAUGUUUAAAAUCAGAAGGGUGAGUAUCAG,166,16.2,–,–
AAUGGGCAGCAGAAGGCAUGUCAACGGACAUGAGGAUCACCCAUGUAGUAUAGCCGAAAGGCACAUGAGGAUAUGCUGCCCUAA,19.4,5.14,–,–
AAUGGGCAGCAGAAGGCAUGUCUACGGACAUGAGGAUCACCCAUGUAGUAAAGCCGAAAGGCGCAUGAGGAUAUGCUGCCCUAA,–,8.23,–,–
AAUGUACGAGGAUAUACAUAGAUACAGAUACAUGUAGACGUACAUGAGGAUCACCCAUGUAGAAGGCGUACAUA,–,–,178,73.8
AAUGUCUGAGGAUAUCGAAUAGUGUACAUGAGGAUCACCCAUGUUUUUAUUAGUAUAUUACGAGAAGGCAGUGGAA,–,–,17.8,14.8
AAUUACAGAUAAGGAUAUUGACAUGAGGAUCACCCAUGUAUUUGGGAAUGUUUACUGAAUUCUUACGAGAAGGUAUACGUACUU,–,–,123,87
AAUUACAGAUGAGGAUAUUGACAUGAGGAUCACCCAUGUAUUUGGGAAUGUUUACUGAAUUCUUACGAGAAGGUAUACGUACUU,–,–,122,94.3
AAUUAGGUCACAGGAUAUACUACAUCCAAUGCAGUAGAAGGGUGACACAUUCUGUGCAGACAUGAGGAUCACCCAUGUAACCAC,11.6,6.39,–,–
AAUUAGUAAGAAUCACAUGAGGAUCACCCAUGUUUACGGAUGCAGGAUAUGUGGGAUAUUACUUAACAGAAGGGCAAUAACUUU,104,44.2,–,–
AAUUAUAUACAGAAGGAGUUAUUUUGAGGAUUACUAGGAUAUGUUCACAUGAGGAUCACCCAUGUCAUAUUGGGAUUUAUUAUU,–,–,19.5,26.7
AAUUAUUGAUGAGGAUAUUGUGGUGAAACACGACAAGAAGGCAUUAUUCACAUGAGGAUCACCCAUGUGAGCCUGGUGCAUAUA,–,–,15.5,13.8
AAUUAUUUACAGAAGGAGUAAGAUUAUGUAUUACUAGGAUAUGUUCACAUGAGGAUCACCCAUGUACUAGUAGGUUUUUUAUGU,–,–,6.96,7.66
AAUUAUUUUUGAGGAUAUCGUGGUGAAACACCACGAGAAGGCAAGAUACACAUGAGGAUCACCCAUGUGAGCCUGAUGCUUAUG,–,–,16.9,21.4
AAUUCACAUGAGGAUCACCCAUGUCAGGAUAUGGUUUCACGGGUUUCGGUGCGUGAGGCCAGAAGGGACAGCUA,–,–,61,73.7
AAUUGACCGCUAGGAUAUGCACAUGAGGAUCACCCAUGUAAGCGUGUAAAGUGGUAUGCCCGUGUGUAGAAGGAGCGAUGCUGA,–,–,47.6,40.6

Sequence,apparent Kd [1] [nM],apparent Kd [2] [nM],apparent Kd [3] [nM],apparent Kd [4] [nM]
AAUUGGAUCCAGAAGGCAUGGACGACCCGUCACAUUAACAUGAGGAUCACCCAUGUAUAAAGACAUGAGGAUAUGGAUCCUAAA,25.7,7.99,–,–
AAUUGGAUCCAGAAGGCAUGGACGACCCGUCACAUUAACAUGAGGAUCACCCAUGUCAAAAUACAUGAGGAUAUGGAUCCUAAA,905,37.9,–,–
AAUUGUUUCUGAGGAUAUCAGUAGUAUGCUUUUUGAGAAGGCAGUACAUGAGGAUCACCCAUGUUGUGGUUUGAUAGAAUGAUA,193,182,–,–
AAUUUAAAGGGAGGAUAUACAUGAGGAUCACCCAUGUAAUAAUAUGAUAUUUUUUUUGUAUGAGUGUAGAAGGCCCAAAUAAAA,–,–,51.6,61
AAUUUAAUACAUGAGGAUCACCCAUGUAAAUUAAUUAAGAUCUAGGAUAUCAGCUCGUUUAGAGCUGAGAAGGAGAUCACAUGU,16.6,14.1,–,–
AAUUUACAGCUAGGAUAUACAUGAGGAUCACCCAUGUAAUCAUAUGAUAUUUUUUUUGUAUGAGUGUAGAAGGAGCAAAUAAAA,–,–,9.38,8.69
AAUUUACAGCUAGGAUAUACAUGAGGAUCACCCAUGUAAUGAUAGGAUCUUAUGAUCGUAUCAGUGUAGAAGGAGCAAAUAAGA,–,–,9.39,8.81
AAUUUCAGAUGAGGAUAUUGACAUGAGGAUCACCCAUGUAUUUGGGAAUGUUUACUGAAUUCUUACAAGAAGGUAUACGAACUU,–,–,237,164
ACAAAAGUUGAUCCUCGCUACAUGAGGAUCACCCAUGUAAUGGAGGAUAUGCAGCAACAAAACUCGCAGAAGGCCAUUUGCUGG,–,–,52.5,30.5
ACAAAUCGAGGAUAUACAUGAGGAUCACCCAUGUGGAGCCCACUGCGCGGUUCUCAGCGUAGAAGGCGAAAACA,–,–,30.4,99.9
ACAAAUGGAGGAUAUACAUGAGGAUCACCCAUGUUUAUCCUACAUAUGUGAUAAUAAUGUAGAAGGCCAUAUGA,–,–,12.3,12.3
ACAAAUGGAGGAUAUACAUGAGGAUCACCCAUGUUUAUCCUACAUAUGUGAUAAUCAUGUAGAAGGCCAUUUGA,–,–,24.7,15.9
ACAAGAGCGGAAGGAUAUUUUACAUGAGGAUCACCCAUGUAAUAAAUGAGGAUCACGGAUGUAGUAAAGAAGGUCCGGAUAAGA,–,–,26.1,32.8
ACAAUAGUAUCUCAUGUAUUACAUGAGGAUCACCCAUGUAACUAGGAUAUGUAUUAGAAUUUACAACAGAAGGAGUUAUUAUGU,–,–,9.03,17.7
ACAGAGCCUGACAUGAGGAUCACCCAUGUUAGAUUGUUAUGUCAGGAUAUUGUCUAGCAACUAGACAAGAAGGGACGCUCUGUG,71.2,8.88,–,–
ACAGGCUUCGAGAAGGACAUGAGGAUCACCCAUGUGCGUGUGAAGCAGCCGUGAGGCUGCAUCAUGUAGGAUAUCGGAGUCUGA,–,–,75.5,559
ACAGUAUAUGUAGGAUAUCGUUGGUUAGAUAGGCGAGAAGGGCAUAGUACAUGAGGAUCACCCAUGUGUUGGUCCUCGCAGAAA,–,–,454,237
ACAUAAAUUCGAGGAUAUCGGUGAUAUAAUUUACGAGAAGGCGAUAAUAGUUAUAAACUUAUAGACAUGAGGAUCACCCAUGUA,30.2,28.3,–,–
ACAUACAUUCGAGGAUAUCGGUGAACAUAUUAACGAGAAGGCGAUAUAAUUUUUAAUCUUAUAAACAUGAGGAUCACCCAUGUA,21.9,20.2,–,–
ACAUACAUUCGAGGAUAUCGGUGAUUAAUAAUACGAGAAGGCGAUUUAAGAUAUAAAAUUUUAGACAUGAGGAUCACCCAUGUA,27.9,23.9,–,–
ACAUACAUUCGAGGAUAUCGGUGAUUAAUAAUACGAGAAGGCGAUUUAAGGCAUAAAGCCUUAGACAUGAGGAUCACCCAUGUA,97.9,43.8,–,–
ACAUACAUUCGAGGAUAUCGGUGAUUAAUUUUACGAGAAGGCGAUUUAAGGCAUAAUGCUUUAGACAUGAGGAUCACCCAUGUA,72.9,34.4,–,–
ACAUGAGGAUCACCCAUGUAAACAUAGGAUAUUGGUGAUCAGGCAUGUUAUACAGGAUAUGUCUGCGAGAAGGAUGCACGUUGC,583,465,–,–
ACAUGAGGAUCACCCAUGUAGAAUGAAGAAGGAUGUUACUUGAGACUCACCCAUGUACAUAGGACAUAGGAUAUUCUAAUAAUU,10.1,7.83,–,–
ACAUGAGGAUCACCCAUGUAUAGAAUUGAAUGUUAAGAUACGUAGGAUAUCGAGUUUAGUAUGAUCGAGAAGGACGAUCUGAUA,19.8,13.6,–,–
ACAUGAGGAUCACCCAUGUAUUACAUGGUUAUGUUUAUUAACAGAAGGCGAAAUUACCACUUGAUCGAGGAUAUGUAUUCAAUU,–,–,73,59.7
ACAUGAGGAUCACCCAUGUAUUUAUUUGAAUCUUAAGUUACGUAGGAUAUCGUGUAUACUAUCAUCGAGAAGGACGAUGUGAUA,15.4,13.6,–,–
